PP1 inh = PP1-alpha phosphatase inhibitors, primary screen, counter-screen for PP5 inhibitor project, biochemical, fluorescence, OMFP substrate, single point. Serine/threonine-protein phosphatase PP1-alpha catalytic subunit (Homo sapiens), P62136. purified PP1alpha. inhibition, % at 6.7 µM. actives 0.9% (n = 320,000). AID 2235, 2010;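 active = inhibition above the mean inhibition of all tested compounds plus 3 SD, computed separately for each screening campaign, cut at about 15% in these data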
Target sequence (P62136 whole entry, looked up): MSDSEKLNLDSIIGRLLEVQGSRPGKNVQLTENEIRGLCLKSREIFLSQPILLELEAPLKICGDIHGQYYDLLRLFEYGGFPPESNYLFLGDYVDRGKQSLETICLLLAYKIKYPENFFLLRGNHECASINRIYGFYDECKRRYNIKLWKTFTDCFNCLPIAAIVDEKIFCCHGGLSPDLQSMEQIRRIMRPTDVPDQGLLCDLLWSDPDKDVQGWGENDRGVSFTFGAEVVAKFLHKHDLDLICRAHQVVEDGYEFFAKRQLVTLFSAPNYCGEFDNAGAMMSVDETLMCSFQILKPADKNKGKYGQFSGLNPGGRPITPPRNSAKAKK
PP5 primary = PP5 phosphatase inhibitors, primary screen, biochemical, fluorescence; Serine/threonine-protein phosphatase 5 (Homo sapiens), P53041; purified PP5c, OMFP substrate fluorescence; inhibition, % at 6.7 µM; actives 0.18% (n = 320,000);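 active = inhibition above the campaign's mean inhibition across all tested compounds plus 3 SD, cut at about 9.5% in these data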;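 also: 0% = DMSO only and 100% = 100 µM cantharidin control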
NR2E3 ag-1 = NR2E3 agonists in two-hybrid cells, primary screen, cell-based, luminescence, CHO-S, Gal4-NCOR/VP16-NR2E3 | actives 0.35% (n = 360,000) | luciferase | inhibition of corepressor binding, % at 3.98 µM;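 active = inhibition above the mean of all tested compounds plus 3 SD, cut at about 70% in these data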;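 also: 0% = DMSO with NR2E3 transfected cells and 100% = cells lacking NR2E3 construct; higher means lower luciferase signal from less NR2E3 corepressor binding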
NR2E3 ag-2 = inhibitors of NR2E3-RetCOR corepressor binding, primary screen, NR2E3 agonist project, biochemical, TR-FRET, GST-NR2E3, biotin-RetCOR | AID 2300, 2010 | actives 0.12% (n = 320,000) | Photoreceptor-specific nuclear receptor (Homo sapiens), Q9Y5X4 | 1536-well | inhibition of corepressor binding, % at 4.78 µM;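 active = percent inhibition above the cutoff of mean plus 3 SD of all tested compounds, set per screening campaign, cut at about 20% in these data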;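 also: 0% = DMSO wells and 100% = biotin wells as full block of FRET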
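Test system – NR2E3–RetCOR corepressor complex · Quantity – NR2E3 fusion 1.35 nM · Buffer or medium – Tris pH 7.5 · Incubation – Compound–protein incubation for 5 h at 4 °C · Technique – TR-FRET, Eu(K)-anti-GST donor, streptavidin-D2 acceptor, ex 340, em 617/671 nm · Evaluation – percent inhibition of 671/617 nm emission ratio versus biotin and DMSO controls · Plate – 1536-well format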
Active calls of the source: *; nt = not tested or not shown. Most compounds without a hit are left out; they make up all but 1.3% or so of the library.

SMILES | PP1 inh | PP5 primary | NR2E3 ag-1 | NR2E3 ag-2
COc1ccc(-c2[nH]c(-c3ccc(Cl)cc3)nc2SCC(=O)Nc2nccs2)cc1 | 16* | 5 | -27 | 2
O=C(CNc1ccc2c(c1)OCO2)N/N=C\c1cn(Cc2ccccc2)c2ccccc12 | 17* | 4 | -15 | 1
COc1ccc(CCNC(=O)c2ccc(Cl)cc2)cc1 | 0 | 3 | -10 | 0
COc1ccc(NC(=O)/C(Cl)=C(/Cl)S(=O)(=O)Cc2ccc(C)cc2)cn1 | nt | nt | 86* | nt
Cc1ccc(C)n1-c1ccc(C(=O)/C=C/N(C)C)cc1 | 16* | 3 | 1 | -3
Cc1ccc(Nc2nnc(SCC(=O)c3ccc(Br)s3)s2)c(C)c1 | 17* | 3 | -34 | -2
CC1(C)Cc2c(C#N)c(N3CCN(C(=O)c4ccccc4Cl)CC3)nc(-c3ccco3)c2CS1 | 17* | 4 | -4 | 2
c1ccc(Nc2nc(NCc3ccco3)c3ccccc3n2)cc1 | 16* | 1 | -17 | -2
Cc1c(N2C(=O)/C(=C\c3ccc(N(C)C)cc3)N(C)C2=S)c(=O)n(-c2ccccc2)n1C | 16* | 8 | 1 | -7
CC(C)CN=c1cc(-c2ccccc2)oc2ccc(Cl)cc12 | 17* | 2 | -40 | 2
COc1cc2[nH]c(Cl)c([N+](=O)[O-])c2cc1OC | 0 | 1 | -8 | 0
CC12CCC(c3c(C(=O)O)nn(-c4ccc(F)cc4)c31)C2(C)C (centres undefined) | 15* | 1 | -14 | 2
CCOc1ccc(S(=O)(=O)Nc2cc(Sc3ncn[nH]3)c3oc(=O)sc3c2)cc1 | 16* | 1 | nt | -1
Cc1cccc(C)c1NC(=O)Nc1ccc(S(N)(=O)=O)cc1 | -3 | 2 | -5 | 1
COc1cccc(C(=O)NCCS(=O)(=O)N2CCN(C(=O)c3ccco3)CC2)c1 | -1 | -1 | 20 | 1
COc1cc(CCC(=O)OCC(=O)N2CCc3ccccc32)cc(OC)c1OC | 17* | 3 | -17 | 3
COCc1nnc(NC(=O)c2ccc(S(=O)(=O)N3CCCc4ccccc43)cc2)o1 | 17* | 1 | 4 | 1
CCN(CC(=O)Nc1c(F)cccc1F)C(=O)c1cc(S(=O)(=O)N(CC)CC)ccc1N1CCCCC1 | -6 | -1 | 19 | -2
COc1ccccc1-c1nnc(SCC(=O)Nc2ccc(Cl)cc2Cl)o1 | 2 | 2 | -8 | -3
CCn1c(=O)c(C(=O)CN2c3ccccc3CC2C)c(N)n(Cc2ccccc2)c1=O (centres undefined) | 16* | 0 | 8 | 0
Cc1ccc(NC(=S)N(Cc2ccc(Cl)cc2)Cc2ccc(C(=O)O)cc2)cc1Cl | 17* | 6 | 23 | 5
CCN(CC)CCOc1ccc(Br)cc1 | 0 | -1 | -10 | 0
COc1ccc(NS(=O)(=O)c2cccc(NC(=O)c3ccc(S(=O)(=O)N4CCCCCC4)cc3)c2)cc1 | 1 | 1 | 83* | 2
O=C(CCCN1CCN(c2ccccc2)CC1)c1ccc(F)cc1 | nt | nt | 18 | nt
O=C(Nc1ccc(Cl)cc1)Nc1ccc(N2CCCC2)c(S(=O)(=O)Nc2ccccc2Cl)c1 | 17* | 3 | 6 | 2
SMILES | PP1 inh | PP5 primary | NR2E3 ag-1 | NR2E3 ag-2
Cc1cccc(-c2noc(CCC(=O)NCc3ccco3)n2)c1 | -1 | 0 | -22 | 2
Cn1nc(C(C)(C)C)cc1C(=O)NN1CCOCC1 | 0 | 2 | 3 | 1
COc1ccc(/C=C2/SC(=O)N(CCC(=O)Nc3ccc(S(=O)(=O)Nc4nccs4)cc3)C2=O)cc1 | 6 | 4 | -7 | 6
Nc1ccc(-c2nc3ccc(N)cc3[nH]2)cc1 | -2 | -1 | -31 | -12
COc1ccc(C2NCCc3c2[nH]c2ccccc32)cc1COc1ccc(F)cc1 (centres undefined) | 17* | 4 | 39 | 0
CCc1ccc(OCC(=O)Nc2ccc(N3CCN(S(C)(=O)=O)CC3)cc2)cc1 | -3 | 1 | -6 | 3
O=C(CCCn1nnnc1CN1CCOCC1)N1CCC(c2ccccc2F)C1 (centres undefined) | nt | nt | -11 | nt
COc1ccc(C(CNc2ncnc3sccc23)N(C)C)cc1OC (centres undefined) | -3 | -1 | -25 | -1
O=C(NCCO)Nc1ccc2nc(-c3ccco3)c(-c3ccco3)nc2c1 | 47* | -2 | nt | 46*
CC(=O)c1cccc(Nc2nc(-c3cccc([N+](=O)[O-])c3)cs2)c1 | 16* | 1 | -75 | 2
CC(C)(C)c1ccc(OCCC(=O)Nc2cccc(S(=O)(=O)N3CCCCC3)c2)cc1 | 16* | 0 | -22 | 2
C#CCOCCOCCOCCNc1nc(N2CCOCC2)nc(N2CCN(C(=O)CCCCCCCCCCNC(=O)Cn3cc(CCCCCN)nn3)CC2)n1 | 0 | 1 | 9 | 4
CCc1ccc(NC(=O)CSc2nc(NS(=O)(=O)c3ccccc3)cc(=O)[nH]2)cc1 | nt | nt | -2 | nt
O=C(O)c1ccccc1-c1ccccc1C(=O)Nc1ccc2c(c1)[nH]c(=O)c1ccccc12 | 15* | 2 | -31 | 1
NC(=O)c1ccc(NC(=O)COC(=O)c2c[nH]c3ccccc23)cc1 | nt | nt | -29 | nt
COc1ccc(C(C)(C)NC(=O)C2CCC(=O)N(C3CCCC3)C2)cc1OC (centres undefined) | 0 | 3 | -9 | 1
O=S(=O)(O)c1ccc(N2N=C(c3ccccc3)CC2c2ccccc2)cc1 (centres undefined) | 1 | 4 | -27 | 3
C=CC[n+]1ccc(/C=C2\C=Cc3cc(C)ccc3N2CC)c2ccccc21 | nt | nt | 93* | nt
O=C(NC1CC1)C1Nc2ccc(OC(F)(F)F)cc2C2C=CCC12 (centres undefined) | -1 | 1 | -60 | -4
CC(C)(C)c1ccc(-c2cn(-c3ccc(Br)cc3)c3[n+]2CCCS3)cc1 | nt | nt | -2 | nt
Cc1ccc(-c2cc(C(=O)NCc3ccco3)c3ccccc3n2)o1 | 15* | -4 | 7 | 4
CN(C)c1ccc([C@@H]2[C@@H]([N+](=O)[O-])[C@H]3C=Cc4ccccc4N3[C@H]2C(=O)c2ccc(Cl)cc2)cc1 | 16* | 1 | -26 | -5
Cc1ccc(C(=O)NN2CC(O)=C(c3nc(-c4cccc([N+](=O)[O-])c4)cs3)C2=N)cc1 | 17* | 3 | -1 | 5
CCC/C=C1/CCCOC(C(=O)NCc2ccccc2)(C(F)(F)F)C1 (centres undefined) | 0 | 5 | 27 | -1

Compound activity (PubChem BioAssay)
